Activity calls are given as the source filed them. No cut-off for these calls is given here.
Tests used:
Mus musculus [1] = experiment: Elevation of IL4 in C57B/6 mouse at 1 ug, iv after 2 hrs; format: functional, organism-based
In short: (§1)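 Naive C57BL/6 mice given glycolipid at 1 µg/mouse by intravenous injection; serum IFN-γ and IL-4 measured by ELISA at several time points after dosing. Data are means ± SD of three mice, representative of two separate experiments.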

Splenocyte [2] = experiment: Stimulation of IL4 secretion from C57BL/6 mouse splenocytes at 125 ng/mL after 72 hrs; format: functional
In short: (§2)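 Splenocytes from naive C57BL/6 mice were cultured with glycolipid at various concentrations for 72 h. IFN-γ and IL-4 in the supernatant were measured by ELISA and expressed as relative activities. Data are means ± SD of duplicates, representative of two experiments; significance by Student's t test.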

Mus musculus [3] = experiment: Elevation of IFN-gamma in C57B/6 mouse at 1 ug, iv after 12 hrs; format: functional, organism-based; in short: as §1
Splenocyte [4] = experiment: Stimulation of IL4 secretion from C57BL/6 mouse splenocytes at 32 ng/mL after 72 hrs; format: functional; in short: as §2
Splenocyte [5] = experiment: Stimulation of IFN-gamma secretion from C57BL/6 mouse splenocytes at 125 ng/mL after 72 hrs; format: functional; in short: as §2
Splenocyte [6] = experiment: Stimulation of IFN-gamma secretion from C57BL/6 mouse splenocytes at 32 ng/mL after 72 hrs; format: functional; in short: as §2
Mus musculus [7] = experiment: Elevation of IL4 in C57B/6 mouse at 1 ug, iv; format: functional, organism-based; in short: as §1
Mus musculus [8] = experiment: Elevation of IFN-gamma in C57B/6 mouse at 1 ug, iv; format: functional, organism-based; in short: as §1
Splenocyte [9] = experiment: Stimulation of IL4 secretion from C57BL/6 mouse splenocytes at 125 ng/mL after 72 hrs relative to alphaGalCer; format: functional; in short: as §2
Splenocyte [10] = experiment: Stimulation of IL4 secretion from C57BL/6 mouse splenocytes at 32 ng/mL after 72 hrs relative to alphaGalCer; format: functional; in short: as §2
Splenocyte [11] = experiment: Stimulation of IFN-gamma secretion from C57BL/6 mouse splenocytes at 125 ng/mL after 72 hrs relative to alphaGalCer; format: functional; in short: as §2
DN32.D3 [12] = experiment: Stimulation of IL2 production in DN32.D3 cells at 32 ng/mL after 16 hrs; format: functional, cell-based; details: Mus musculus
In short: (§3)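 Rat basophilic leukemia cells transfected with mouse CD1d were pulsed with glycolipid at various concentrations for 4 h, then washed three times with PBS. They were co-cultured with DN32.D3 NKT hybridoma cells (Vα14+) for 16 h, and IL-2 in the supernatant was measured by ELISA. Data are means ± SD of duplicates, representative of two experiments.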

Splenocyte [13] = experiment: Stimulation of IFN-gamma secretion from C57BL/6 mouse splenocytes at 32 ng/mL after 72 hrs relative to alphaGalCer; format: functional; in short: as §2
DN32.D3 [14] = experiment: Stimulation of IL2 production in DN32.D3 cells at 500 ng/mL after 16 hrs; format: functional, cell-based; details: Mus musculus; in short: as §3
DN32.D3 [15] = experiment: Stimulation of IL2 production in DN32.D3 cells after 16 hrs; format: functional, cell-based; details: Mus musculus; in short: as §3

Compound: CCCCCCCCCCCCCCCCCCCCCCCCCC(=O)N[C@@H](CO[C@H]1O[C@H](CO)[C@H](O)[C@H](O)[C@H]1O)[C@H](O)[C@H](O)CCCCCCCCCCCCCC [RGI-7000]
- Activity (Mus musculus [1]): Active
- Activity (Splenocyte [2]): 0.9 ng/mL
- Activity (Mus musculus [3]): Active
- Activity (Splenocyte [4]): 1.12 ng/mL
- Activity (Splenocyte [5]): 12.8 ng/mL
- Activity (Splenocyte [6]): 15.6 ng/mL

Compound: CCCCCCCCCCCCCC[C@@H](O)[C@@H](O)[C@H](CO[C@H]1O[C@H](CO)[C@H](O)[C@H](O)[C@H]1O)n1cc(CCCCCCC)nn1
- Activity (Mus musculus [7]): inactive
- Activity (Mus musculus [8]): inactive
- Activity (Splenocyte [9]): Active

Compound: CCCCCCCCCCCCCCCCCCCCCCCCc1cn([C@@H](CO[C@H]2O[C@H](CO)[C@H](O)[C@H](O)[C@H]2O)[C@H](O)[C@H](O)CCCCCCCCCCCCCC)nn1
- Activity (Splenocyte [10]): 1.51 ng/mL
- Activity (Splenocyte [11]): 11.5 ng/mL
- Activity (Splenocyte [9]): 1.09 ng/mL
- Activity (DN32.D3 [12]): Active
- Activity (Splenocyte [13]): 4.63 ng/mL

Compound: CCCCCCCCCCCCCCCCCCCCCCCc1cn([C@@H](CO[C@H]2O[C@H](CO)[C@H](O)[C@H](O)[C@H]2O)[C@H](O)[C@H](O)CCCCCCCCCCCCCC)nn1
- Activity (Splenocyte [9]): Active

Compound: CCCCCCCCCCCCCC[C@@H](O)[C@@H](O)[C@H](CO[C@H]1O[C@H](CO)[C@H](O)[C@H](O)[C@H]1O)n1cc(CCCCCC)nn1
- Activity (Mus musculus [7]): inactive
- Activity (Mus musculus [8]): inactive
- Activity (DN32.D3 [14]): inactive

Compound: CCCCCCCCCCCCCCCCc1cn([C@@H](CO[C@H]2O[C@H](CO)[C@H](O)[C@H](O)[C@H]2O)[C@H](O)[C@H](O)CCCCCCCCCCCCCC)nn1
- Activity (Mus musculus [7]): inactive
- Activity (DN32.D3 [15]): inactive
- Activity (Mus musculus [8]): inactive
